Results reported in ChEMBL document CHEMBL4689842, “EUbOPEN Chemogenomics Library wave 1” (2021).
Where “and” joins values, the source holds several entries; their conditions need not be identical. Equal values may be shown once.

Test system: HEK-293T
Assay: Multiplex assay against HEK293T;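 for Population Tubulin-Different-Phenotype (%): share of the cells with healthy nuclei that show this phenotype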
Type: toxicity, cell-based
Conditions: human, 1 µM, compound concentration 1 uM
In short: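 Cells were classed with CellPathfinder machine-learning gating, first as Hoechst high-intensity objects or normal cells, then (normal cells) as healthy, pyknosed or fragmented nuclei, and finally (pyknosed cells) as mitotic or apoptotic. Staining of live cells at seeding used Hoechst33342, BioTracker Green Microtubule Cytoskeleton Dye, MitoTracker Red and Annexin V Alexa Fluor 680, with imaging on a CQ1 microscope at 37°C and 5% CO2 after compound addition. Tubulin, mitochondrial-mass and membrane-permeability phenotypes are per cents of healthy-nucleus cells.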

`CN([C@@H](Cc1ccc(OS(=O)(=O)c2cccc3cnccc23)cc1)C(=O)N1CCN(c2ccccc2)CC1)S(=O)(=O)c1cccc2cnccc12` was tested, and the “Population Apoptotic (%)” value (12 h, replicate 1) was 32% and 22%, the “Population Fragmented Nuclei (%)” value (12 h, replicate 1) was 26% and 15% and the “Population Healthy Nuclei (%)” value (12 h, replicate 1) was 31% and 38%. For the same compound, the “Population Hoechst High Intensity Objects (%)” value (12 h, replicate 1) was 18% and 15%, the “Population Membrane Permeable-Phenotype (%)” value (12 h, replicate 1) was 34% and 31% and the “Population Mitochondria Different-Phenotype (%)” value (12 h, replicate 1) was 22%. The “Population Mitotic Cells (%)” value (12 h, replicate 1) was 67% and 77%, the “Population Normal (%)” value (12 h, replicate 1) was 81% and 84% and the “Population Pyknosed Nuclei (%)” value (12 h, replicate 1) was 42% and 46%. The “Population Tubulin-Different-Phenotype (%)” value (12 h, replicate 1) was 77% and 86%, the “Total Cell Count” value (12 h, replicate 1) was 417 and 601 and the “Population Apoptotic (%)” value (12 h, replicate 2) was 15% and 13%. The “Population Fragmented Nuclei (%)” value (12 h, replicate 2) was 2% and 3%, the “Population Healthy Nuclei (%)” value (12 h, replicate 2) was 73% and the “Population Hoechst High Intensity Objects (%)” value (12 h, replicate 2) was 3% and 2%. For the same compound, the “Population Membrane Permeable-Phenotype (%)” value (12 h, replicate 2) was 28% and 27%, the “Population Mitochondria Different-Phenotype (%)” value (12 h, replicate 2) was 34% and 43% and the “Population Mitotic Cells (%)” value (12 h, replicate 2) was 84% and 86%. For the same compound, the “Population Normal (%)” value (12 h, replicate 2) was 96% and 97%, the “Population Pyknosed Nuclei (%)” value (12 h, replicate 2) was 23% and 22% and the “Population Tubulin-Different-Phenotype (%)” value (12 h, replicate 2) was 97%. For the same compound, the “Total Cell Count” value (12 h, replicate 2) was 993 and 1067, the “Population Apoptotic (%)” value (24 h, replicate 1) was 39% and 33% and the “Population Fragmented Nuclei (%)” value (24 h, replicate 1) was 22% and 14%. The “Population Healthy Nuclei (%)” value (24 h, replicate 1) was 46% and 51%, the “Population Hoechst High Intensity Objects (%)” value (24 h, replicate 1) was 14% and 13% and the “Population Membrane Permeable-Phenotype (%)” value (24 h, replicate 1) was 20%. The “Population Mitochondria Different-Phenotype (%)” value (24 h, replicate 1) was 50% and 32%, the “Population Mitotic Cells (%)” value (24 h, replicate 1) was 60% and 66% and the “Population Normal (%)” value (24 h, replicate 1) was 85% and 86%. The “Population Pyknosed Nuclei (%)” value (24 h, replicate 1) was 31% and 33%, the “Population Tubulin-Different-Phenotype (%)” value (24 h, replicate 1) was 88% and 94% and the “Total Cell Count” value (24 h, replicate 1) was 402 and 587. For the same compound, the “Population Apoptotic (%)” value (24 h, replicate 2) was 11%, the “Population Fragmented Nuclei (%)” value (24 h, replicate 2) was 9% and 3% and the “Population Healthy Nuclei (%)” value (24 h, replicate 2) was 75% and 68%. For the same compound, the “Population Hoechst High Intensity Objects (%)” value (24 h, replicate 2) was 2% and 5%, the “Population Membrane Permeable-Phenotype (%)” value (24 h, replicate 2) was 25% and 18% and the “Population Mitochondria Different-Phenotype (%)” value (24 h, replicate 2) was 40% and 37%. For the same compound, the “Population Mitotic Cells (%)” value (24 h, replicate 2) was 88%, the “Population Normal (%)” value (24 h, replicate 2) was 97% and 94% and the “Population Pyknosed Nuclei (%)” value (24 h, replicate 2) was 15% and 28%. For the same compound, the “Population Tubulin-Different-Phenotype (%)” value (24 h, replicate 2) was 98% and 96% and the “Total Cell Count” value (24 h, replicate 2) was 1327 and 1023.
